Experimental data published in the M2OR odorant receptor database.

Experiments:
Details in all cases: stereoisomer not certain
OR13C2 (Homo sapiens) = molecular target: T1, OR13C2 (Homo sapiens) (UniProt Q8NGS9)
T1 sequence (whole entry): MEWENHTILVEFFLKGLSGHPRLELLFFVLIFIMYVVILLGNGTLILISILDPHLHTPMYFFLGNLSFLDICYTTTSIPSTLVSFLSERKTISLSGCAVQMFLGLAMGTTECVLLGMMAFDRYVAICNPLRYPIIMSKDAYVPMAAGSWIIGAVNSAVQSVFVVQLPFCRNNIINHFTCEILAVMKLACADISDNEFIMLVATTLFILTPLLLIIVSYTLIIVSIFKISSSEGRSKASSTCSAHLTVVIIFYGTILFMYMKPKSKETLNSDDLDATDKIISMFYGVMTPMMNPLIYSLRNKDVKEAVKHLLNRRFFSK
Procedure, shortened: (§1)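 Transient luciferase assays in mammalian cell lines were common, though methods varied by source. The values come from published papers and their supplementary material, with extra details from the original authors when needed. Responsive refers to a measured signal the original authors judged statistically different from baseline, and non-responsive (inactive) to the remainder.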

OR13C3 (Homo sapiens) = molecular target: T2, OR13C3 (Homo sapiens) (UniProt Q8NGS6)
T2 sequence (whole entry): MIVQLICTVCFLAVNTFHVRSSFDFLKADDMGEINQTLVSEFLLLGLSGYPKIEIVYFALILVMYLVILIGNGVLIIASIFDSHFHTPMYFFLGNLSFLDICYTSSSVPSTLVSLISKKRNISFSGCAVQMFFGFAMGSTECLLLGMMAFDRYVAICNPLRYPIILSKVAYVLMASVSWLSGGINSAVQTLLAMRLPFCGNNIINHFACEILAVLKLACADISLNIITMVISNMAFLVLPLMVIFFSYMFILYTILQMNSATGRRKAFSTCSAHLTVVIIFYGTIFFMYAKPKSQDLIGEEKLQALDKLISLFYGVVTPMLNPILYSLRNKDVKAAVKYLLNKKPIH
Procedure, shortened: as §1

OR13C4 (Homo sapiens) = molecular target: T3, OR13C4 (Homo sapiens) (UniProt Q8NGS5)
T3 sequence (whole entry): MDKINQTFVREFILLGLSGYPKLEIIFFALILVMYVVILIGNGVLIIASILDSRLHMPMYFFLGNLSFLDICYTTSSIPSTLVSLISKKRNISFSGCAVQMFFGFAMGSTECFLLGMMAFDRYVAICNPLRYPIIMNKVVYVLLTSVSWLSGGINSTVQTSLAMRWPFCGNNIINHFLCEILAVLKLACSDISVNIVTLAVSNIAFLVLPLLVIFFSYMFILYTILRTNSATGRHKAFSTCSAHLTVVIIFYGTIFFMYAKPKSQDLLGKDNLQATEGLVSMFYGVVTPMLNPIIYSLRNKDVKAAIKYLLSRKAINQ
Procedure, shortened: as §1

OR13C5 (Homo sapiens) = molecular target: T4, OR13C5 (Homo sapiens) (UniProt Q8NGS8)
T4 sequence (whole entry): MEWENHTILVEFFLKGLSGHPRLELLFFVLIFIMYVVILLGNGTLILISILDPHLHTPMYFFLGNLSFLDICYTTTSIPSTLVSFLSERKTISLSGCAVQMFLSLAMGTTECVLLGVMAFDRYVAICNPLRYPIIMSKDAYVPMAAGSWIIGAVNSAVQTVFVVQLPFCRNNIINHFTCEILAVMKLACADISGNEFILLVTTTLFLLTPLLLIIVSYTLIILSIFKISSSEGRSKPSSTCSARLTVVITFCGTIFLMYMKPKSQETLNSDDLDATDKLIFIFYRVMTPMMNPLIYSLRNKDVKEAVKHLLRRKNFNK
Procedure, shortened: as §1

OR13C8 (Homo sapiens) = molecular target: T5, OR13C8 (Homo sapiens) (UniProt Q8NGS7)
T5 sequence (whole entry): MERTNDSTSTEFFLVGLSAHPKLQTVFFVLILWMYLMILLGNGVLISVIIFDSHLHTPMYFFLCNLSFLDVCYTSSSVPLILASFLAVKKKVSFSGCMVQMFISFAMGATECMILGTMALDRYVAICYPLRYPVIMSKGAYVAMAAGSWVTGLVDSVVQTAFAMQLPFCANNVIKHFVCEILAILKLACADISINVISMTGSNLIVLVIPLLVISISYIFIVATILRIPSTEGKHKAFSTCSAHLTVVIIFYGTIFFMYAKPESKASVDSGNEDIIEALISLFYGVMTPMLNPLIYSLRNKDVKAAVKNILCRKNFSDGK
Procedure, shortened: as §1

OR13C9 (Homo sapiens) = molecular target: T6, OR13C9 (Homo sapiens) (UniProt Q8NGT0)
T6 sequence (whole entry): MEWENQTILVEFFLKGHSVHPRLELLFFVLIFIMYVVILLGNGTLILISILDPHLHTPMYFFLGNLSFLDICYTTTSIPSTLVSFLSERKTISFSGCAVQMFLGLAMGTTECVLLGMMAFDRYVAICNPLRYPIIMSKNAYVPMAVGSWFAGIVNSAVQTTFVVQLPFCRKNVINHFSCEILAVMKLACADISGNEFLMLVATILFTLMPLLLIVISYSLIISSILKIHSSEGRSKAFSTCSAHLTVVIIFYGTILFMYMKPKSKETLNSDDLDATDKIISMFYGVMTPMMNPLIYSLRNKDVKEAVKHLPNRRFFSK
Procedure, shortened: as §1

OR13D1 (Homo sapiens) = molecular target: T7, OR13D1 (Homo sapiens) (UniProt Q8NGV5)
T7 sequence (whole entry): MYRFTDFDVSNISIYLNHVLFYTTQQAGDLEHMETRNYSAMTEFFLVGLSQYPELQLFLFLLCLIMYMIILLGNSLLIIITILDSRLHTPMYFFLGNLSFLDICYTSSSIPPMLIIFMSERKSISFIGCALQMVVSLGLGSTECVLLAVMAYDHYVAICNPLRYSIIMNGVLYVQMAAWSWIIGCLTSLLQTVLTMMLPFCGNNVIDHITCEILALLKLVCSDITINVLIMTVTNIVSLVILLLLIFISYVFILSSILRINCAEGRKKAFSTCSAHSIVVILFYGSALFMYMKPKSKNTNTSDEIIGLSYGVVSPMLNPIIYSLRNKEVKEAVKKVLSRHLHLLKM
Procedure, shortened: as §1

OR13F1 (Homo sapiens) = molecular target: T8, OR13F1 (Homo sapiens) (UniProt Q8NGS4)
T8 sequence (whole entry): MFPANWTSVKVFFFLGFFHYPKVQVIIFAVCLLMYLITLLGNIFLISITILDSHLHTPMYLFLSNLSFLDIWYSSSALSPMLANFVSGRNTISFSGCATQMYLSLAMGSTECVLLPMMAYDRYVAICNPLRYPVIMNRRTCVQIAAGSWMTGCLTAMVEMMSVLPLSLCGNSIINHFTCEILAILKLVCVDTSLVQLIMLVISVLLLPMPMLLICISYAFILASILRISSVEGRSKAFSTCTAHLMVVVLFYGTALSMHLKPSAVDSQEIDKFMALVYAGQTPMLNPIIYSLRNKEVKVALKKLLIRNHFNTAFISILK
Procedure, shortened: as §1

OR13G1 (Homo sapiens) = molecular target: T9, OR13G1 (Homo sapiens) (UniProt Q8NGZ3)
T9 sequence (whole entry): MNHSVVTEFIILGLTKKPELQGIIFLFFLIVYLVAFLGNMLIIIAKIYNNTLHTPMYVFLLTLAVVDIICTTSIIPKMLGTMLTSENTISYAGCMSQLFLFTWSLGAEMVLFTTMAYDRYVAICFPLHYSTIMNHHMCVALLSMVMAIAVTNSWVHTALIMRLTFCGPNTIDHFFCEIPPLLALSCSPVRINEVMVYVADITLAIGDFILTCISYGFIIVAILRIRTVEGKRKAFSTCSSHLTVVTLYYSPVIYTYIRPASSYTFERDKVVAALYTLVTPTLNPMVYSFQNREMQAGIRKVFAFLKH
Procedure, shortened: as §1

OR13H1 (Homo sapiens) = molecular target: T10, OR13H1 (Homo sapiens) (UniProt Q8NG92)
T10 sequence (whole entry): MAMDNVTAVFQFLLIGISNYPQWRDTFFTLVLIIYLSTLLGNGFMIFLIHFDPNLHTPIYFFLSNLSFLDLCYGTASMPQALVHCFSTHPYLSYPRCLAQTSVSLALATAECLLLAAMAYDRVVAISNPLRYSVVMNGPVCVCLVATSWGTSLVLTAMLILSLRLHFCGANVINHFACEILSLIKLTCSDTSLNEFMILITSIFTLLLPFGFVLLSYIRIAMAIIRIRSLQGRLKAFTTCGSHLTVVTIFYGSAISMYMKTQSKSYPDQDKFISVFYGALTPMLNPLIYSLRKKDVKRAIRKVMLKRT
Procedure, shortened: as §1

OR13J1 (Homo sapiens) = molecular target: T11, OR13J1 (Homo sapiens) (UniProt Q8NGT2)
T11 sequence (whole entry): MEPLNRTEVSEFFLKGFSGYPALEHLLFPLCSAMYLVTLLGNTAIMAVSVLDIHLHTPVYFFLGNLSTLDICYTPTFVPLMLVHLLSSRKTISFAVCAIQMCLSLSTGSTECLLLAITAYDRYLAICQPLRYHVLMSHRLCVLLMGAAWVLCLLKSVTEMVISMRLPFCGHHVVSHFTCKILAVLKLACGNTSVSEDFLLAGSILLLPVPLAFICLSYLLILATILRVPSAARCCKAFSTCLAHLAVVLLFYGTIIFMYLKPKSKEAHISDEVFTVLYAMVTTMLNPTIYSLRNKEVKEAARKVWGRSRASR
Procedure, shortened: as §1

OR14A16 (Homo sapiens) = molecular target: T12, OR14A16 (Homo sapiens) (UniProt Q8NHC5)
T12 sequence (whole entry): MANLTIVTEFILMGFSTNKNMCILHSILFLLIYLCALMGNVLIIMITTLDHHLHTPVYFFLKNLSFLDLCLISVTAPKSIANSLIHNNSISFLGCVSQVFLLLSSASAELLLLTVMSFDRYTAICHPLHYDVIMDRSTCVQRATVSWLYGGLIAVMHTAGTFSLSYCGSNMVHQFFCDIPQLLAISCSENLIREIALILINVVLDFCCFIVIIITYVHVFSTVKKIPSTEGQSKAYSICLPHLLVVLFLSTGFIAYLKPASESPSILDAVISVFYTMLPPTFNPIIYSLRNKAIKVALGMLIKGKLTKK
Procedure, shortened: as §1

OR14A2 (Homo sapiens) = molecular target: T13, OR14A2 (Homo sapiens) (UniProt Q96R54)
T13 sequence (whole entry): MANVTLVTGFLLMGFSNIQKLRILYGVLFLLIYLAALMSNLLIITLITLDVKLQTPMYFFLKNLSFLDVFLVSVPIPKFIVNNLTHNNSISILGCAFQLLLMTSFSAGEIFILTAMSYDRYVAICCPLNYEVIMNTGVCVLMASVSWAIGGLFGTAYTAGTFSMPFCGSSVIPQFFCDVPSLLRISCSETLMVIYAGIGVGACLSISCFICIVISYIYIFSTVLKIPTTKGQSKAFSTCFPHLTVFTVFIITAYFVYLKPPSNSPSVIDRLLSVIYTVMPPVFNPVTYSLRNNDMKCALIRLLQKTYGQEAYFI
Procedure, shortened: as §1

OR14C36 (Homo sapiens) = molecular target: T14, OR14C36 (Homo sapiens) (UniProt Q8NHC7)
T14 sequence (whole entry): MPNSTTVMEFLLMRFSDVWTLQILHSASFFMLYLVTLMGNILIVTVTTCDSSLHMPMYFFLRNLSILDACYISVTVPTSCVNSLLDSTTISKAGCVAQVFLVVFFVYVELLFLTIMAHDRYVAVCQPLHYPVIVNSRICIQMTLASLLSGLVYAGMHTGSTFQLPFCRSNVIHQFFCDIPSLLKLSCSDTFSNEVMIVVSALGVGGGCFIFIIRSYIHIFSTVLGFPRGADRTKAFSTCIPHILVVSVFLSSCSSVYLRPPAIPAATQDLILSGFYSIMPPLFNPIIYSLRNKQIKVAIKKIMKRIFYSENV
Procedure, shortened: as §1

OR14I1 (Homo sapiens) = molecular target: T15, OR14I1 (Homo sapiens) (UniProt A6ND48)
T15 sequence (whole entry): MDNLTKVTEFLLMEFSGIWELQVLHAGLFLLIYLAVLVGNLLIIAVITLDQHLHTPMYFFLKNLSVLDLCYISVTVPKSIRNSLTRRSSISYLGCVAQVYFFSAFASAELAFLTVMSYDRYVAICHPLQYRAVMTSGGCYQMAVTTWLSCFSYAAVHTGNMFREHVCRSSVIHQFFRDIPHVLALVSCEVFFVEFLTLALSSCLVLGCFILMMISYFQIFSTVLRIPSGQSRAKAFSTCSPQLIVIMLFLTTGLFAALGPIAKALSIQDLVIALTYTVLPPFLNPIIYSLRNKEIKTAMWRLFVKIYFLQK
Procedure, shortened: as §1

OR14J1 (Homo sapiens) = molecular target: T16, OR14J1 (Homo sapiens) (UniProt Q9UGF5)
T16 sequence (whole entry): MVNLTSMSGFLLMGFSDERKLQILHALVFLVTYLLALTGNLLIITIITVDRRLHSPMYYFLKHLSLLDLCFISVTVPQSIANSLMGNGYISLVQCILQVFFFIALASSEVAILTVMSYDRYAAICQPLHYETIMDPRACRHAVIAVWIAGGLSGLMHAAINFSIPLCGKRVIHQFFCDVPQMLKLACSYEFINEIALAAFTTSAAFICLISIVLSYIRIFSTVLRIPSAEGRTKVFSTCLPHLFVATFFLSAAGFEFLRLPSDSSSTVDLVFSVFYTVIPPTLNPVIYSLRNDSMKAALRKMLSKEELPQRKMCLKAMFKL
Procedure, shortened: as §1

OR14K1 (Homo sapiens) = molecular target: T17, OR14K1 (Homo sapiens) (UniProt Q8NGZ2)
T17 sequence (whole entry): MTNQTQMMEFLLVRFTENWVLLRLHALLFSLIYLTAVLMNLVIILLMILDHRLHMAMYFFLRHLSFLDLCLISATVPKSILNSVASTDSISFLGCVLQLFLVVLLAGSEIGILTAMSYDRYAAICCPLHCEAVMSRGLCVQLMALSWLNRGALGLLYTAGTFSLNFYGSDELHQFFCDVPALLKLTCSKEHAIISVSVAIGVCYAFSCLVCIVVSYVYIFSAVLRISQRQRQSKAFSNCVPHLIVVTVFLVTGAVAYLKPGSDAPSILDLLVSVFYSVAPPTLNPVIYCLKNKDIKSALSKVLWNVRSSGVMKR
Procedure, shortened: as §1

OR1A1 (Homo sapiens) = molecular target: T18, OR1A1 (Homo sapiens) (UniProt Q9P1Q5)
T18 sequence (whole entry): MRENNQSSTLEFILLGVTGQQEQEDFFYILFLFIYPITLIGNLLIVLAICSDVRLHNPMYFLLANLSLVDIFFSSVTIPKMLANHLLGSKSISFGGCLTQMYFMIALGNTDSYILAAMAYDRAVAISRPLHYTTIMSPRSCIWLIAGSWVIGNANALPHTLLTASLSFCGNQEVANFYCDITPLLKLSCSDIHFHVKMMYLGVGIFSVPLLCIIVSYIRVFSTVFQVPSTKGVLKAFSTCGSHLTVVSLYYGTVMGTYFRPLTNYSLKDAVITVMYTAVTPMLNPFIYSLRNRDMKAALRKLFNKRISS
Procedure, shortened: as §1

Measured: odorant receptor agonist call;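 further: active if original authors judged signal statistically different from baseline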

CCC1OC(=O)C(O)=C1C (stereo not drawn)
inactive: all assays above

CCCCCCC=CC=O
inactive: OR1A1 (Homo sapiens)

CCCc1ccc(O)c(OC)c1
inactive: OR1A1 (Homo sapiens)

CCCCC(S)C(C)CO (stereo not drawn)
inactive: all assays above
